From ChEMBL document CHEMBL1255501, “Heteroresistance of Cryptococcus gattii to fluconazole” (2010)
Activity calls are given as the source filed them.

Tests used:
Assay type in all cases: functional, organism-based
Conditions in all cases: Cryptococcus bacillisporus
[1] = system: Cryptococcus gattii species complex; test: Antimicrobial activity against fluconazole-resistant Cryptococcus gattii serotype C isolate H0058-1-818 at 64 ug/ml
[2] = system: Cryptococcus gattii species complex; test: Antimicrobial activity against fluconazole-resistant Cryptococcus gattii serotype B isolate B3939 at 64 ug/ml
Procedure, shortened: (§1)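 Strains were grown overnight in YPD broth at 30°C, washed, serially diluted in sterile saline and spotted at 3 μl onto YPD agar alone or YPD agar containing a xenobiotic: rhizoxin 0.5 μg/ml, gliotoxin 3.2 μg/ml or trichostatin A 64 μg/ml. Growth was compared by spot test.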

[3] = system: Cryptococcus gattii species complex; test: Antimicrobial activity against fluconazole-resistant Cryptococcus gattii serotype B isolate NIH189 at 64 ug/ml; procedure, shortened: as §1
[4] = system: Cryptococcus gattii species complex; test: Antimicrobial activity against fluconazole-resistant Cryptococcus gattii serotype B isolate NIH412 at 64 ug/ml; procedure, shortened: as §1
[5] = system: Cryptococcus gattii species complex; test: Antimicrobial activity against fluconazole-resistant Cryptococcus gattii serotype B isolate NIH409 at 64 ug/ml; procedure, shortened: as §1
[6] = system: Cryptococcus gattii species complex; test: Antimicrobial activity against fluconazole-resistant Cryptococcus gattii serotype C isolate NIH257 at 64 ug/ml
[7] = system: Cryptococcus gattii species complex; test: Antimicrobial activity against fluconazole-resistant Cryptococcus gattii serotype B isolate B4506 at 64 ug/ml; procedure, shortened: as §1
[8] = system: Cryptococcus gattii species complex; test: Antimicrobial activity against fluconazole-resistant Cryptococcus gattii serotype C isolate H00581-1941 at 64 ug/ml
[9] = system: Cryptococcus gattii species complex; test: Antimicrobial activity against fluconazole-resistant Cryptococcus gattii serotype B isolate B5763 at 64 ug/ml; procedure, shortened: as §1
[10] = system: Cryptococcus gattii species complex; test: Antimicrobial activity against fluconazole-resistant Cryptococcus gattii serotype B isolate NIH184 at 64 ug/ml; procedure, shortened: as §1
[11] = system: Cryptococcus deuterogattii; test: Antimicrobial activity against fluconazole-resistant Cryptococcus gattii serotype B isolate NIH444 at 64 ug/ml; procedure, shortened: as §1
[12] = system: Cryptococcus gattii species complex; test: Antimicrobial activity against fluconazole-resistant Cryptococcus gattii serotype B isolate NIH198 at 64 ug/ml; procedure, shortened: as §1
[13] = system: Cryptococcus gattii species complex; test: Antimicrobial activity against fluconazole-resistant Cryptococcus gattii serotype B isolate NIH754 at 64 ug/ml; procedure, shortened: as §1
[14] = system: Cryptococcus gattii species complex; test: Antimicrobial activity against fluconazole-resistant Cryptococcus gattii serotype B isolate RB3 at 64 ug/ml
[15] = system: Cryptococcus gattii species complex; test: Antimicrobial activity against fluconazole-resistant Cryptococcus gattii serotype C isolate NIH34 at 64 ug/ml
[16] = system: Cryptococcus gattii species complex; test: Antimicrobial activity against fluconazole-resistant Cryptococcus gattii serotype B isolate NIH200 at 64 ug/ml; procedure, shortened: as §1
[17] = system: Cryptococcus gattii species complex; test: Antimicrobial activity against fluconazole-resistant Cryptococcus gattii serotype B isolate B5788 at 64 ug/ml; procedure, shortened: as §1
[18] = system: Cryptococcus gattii species complex; test: Antimicrobial activity against fluconazole-resistant Cryptococcus gattii serotype B isolate NIH535 at 64 ug/ml; procedure, shortened: as §1
[19] = system: Cryptococcus gattii species complex; test: Antimicrobial activity against fluconazole-resistant Cryptococcus gattii serotype B isolate NIH771 at 64 ug/ml
[20] = system: Cryptococcus gattii species complex; test: Antimicrobial activity against fluconazole-resistant Cryptococcus gattii serotype B isolate NIH771 at 3.2 ug/ml
[21] = system: Cryptococcus gattii species complex; test: Antimicrobial activity against fluconazole-resistant Cryptococcus gattii serotype B isolate NIH198 at 3.2 ug/ml; procedure, shortened: as §1
[22] = system: Cryptococcus gattii species complex; test: Antimicrobial activity against fluconazole-resistant Cryptococcus gattii serotype B isolate B4506 at 3.2 ug/ml; procedure, shortened: as §1
[23] = system: Cryptococcus gattii species complex; test: Antimicrobial activity against fluconazole-resistant Cryptococcus gattii serotype C isolate NIH257 at 3.2 ug/ml
[24] = system: Cryptococcus gattii species complex; test: Antimicrobial activity against fluconazole-resistant Cryptococcus gattii serotype B isolate B5788 at 3.2 ug/ml; procedure, shortened: as §1
[25] = system: Cryptococcus gattii species complex; test: Antimicrobial activity against fluconazole-resistant Cryptococcus gattii serotype C isolate H0058-1-818 at 3.2 ug/ml
[26] = system: Cryptococcus gattii species complex; test: Antimicrobial activity against fluconazole-resistant Cryptococcus gattii serotype B isolate NIH409 at 3.2 ug/ml; procedure, shortened: as §1
[27] = system: Cryptococcus gattii species complex; test: Antimicrobial activity against fluconazole-resistant Cryptococcus gattii serotype B isolate B3939 at 3.2 ug/ml; procedure, shortened: as §1
[28] = system: Cryptococcus gattii species complex; test: Antimicrobial activity against fluconazole-resistant Cryptococcus gattii serotype B isolate B5763 at 3.2 ug/ml; procedure, shortened: as §1
[29] = system: Cryptococcus gattii species complex; test: Antimicrobial activity against fluconazole-resistant Cryptococcus gattii serotype B isolate NIH200 at 3.2 ug/ml; procedure, shortened: as §1
[30] = system: Cryptococcus gattii species complex; test: Antimicrobial activity against fluconazole-resistant Cryptococcus gattii serotype B isolate NIH189 at 3.2 ug/ml; procedure, shortened: as §1
[31] = system: Cryptococcus gattii species complex; test: Antimicrobial activity against fluconazole-resistant Cryptococcus gattii serotype B isolate NIH412 at 3.2 ug/ml; procedure, shortened: as §1
[32] = system: Cryptococcus gattii species complex; test: Antimicrobial activity against fluconazole-resistant Cryptococcus gattii serotype C isolate H00581-1941 at 3.2 ug/ml
[33] = system: Cryptococcus gattii species complex; test: Antimicrobial activity against fluconazole-resistant Cryptococcus gattii serotype B isolate NIH754 at 3.2 ug/ml; procedure, shortened: as §1
[34] = system: Cryptococcus gattii species complex; test: Antimicrobial activity against fluconazole-resistant Cryptococcus gattii serotype C isolate NIH34 at 3.2 ug/ml
[35] = system: Cryptococcus gattii species complex; test: Antimicrobial activity against fluconazole-resistant Cryptococcus gattii serotype B isolate RB3 at 3.2 ug/ml
[36] = system: Cryptococcus gattii species complex; test: Antimicrobial activity against fluconazole-resistant Cryptococcus gattii serotype B isolate NIH535 at 3.2 ug/ml; procedure, shortened: as §1
[37] = system: Cryptococcus deuterogattii; test: Antimicrobial activity against fluconazole-resistant Cryptococcus gattii serotype B isolate NIH444 at 3.2 ug/ml; procedure, shortened: as §1
[38] = system: Cryptococcus gattii species complex; test: Antimicrobial activity against fluconazole-resistant Cryptococcus gattii serotype B isolate NIH184 at 3.2 ug/ml; procedure, shortened: as §1
[39] = system: Cryptococcus gattii species complex; test: Antimicrobial activity against fluconazole-resistant Cryptococcus gattii serotype B isolate NIH189 at 0.5 ug/ml; procedure, shortened: as §1
[40] = system: Cryptococcus gattii species complex; test: Antimicrobial activity against fluconazole-resistant Cryptococcus gattii serotype B isolate NIH535 at 0.5 ug/ml; procedure, shortened: as §1
[41] = system: Cryptococcus gattii species complex; test: Antimicrobial activity against fluconazole-resistant Cryptococcus gattii serotype B isolate NIH771 at 0.5 ug/ml; procedure, shortened: as §1
[42] = system: Cryptococcus gattii species complex; test: Antimicrobial activity against fluconazole-resistant Cryptococcus gattii serotype C isolate H00581-1941 at 0.5 ug/ml
[43] = system: Cryptococcus gattii species complex; test: Antimicrobial activity against fluconazole-resistant Cryptococcus gattii serotype B isolate NIH198 at 0.5 ug/ml; procedure, shortened: as §1
[44] = system: Cryptococcus gattii species complex; test: Antimicrobial activity against fluconazole-resistant Cryptococcus gattii serotype B isolate NIH200 at 0.5 ug/ml; procedure, shortened: as §1
[45] = system: Cryptococcus gattii species complex; test: Antimicrobial activity against fluconazole-resistant Cryptococcus gattii serotype B isolate NIH184 at 0.5 ug/ml; procedure, shortened: as §1
[46] = system: Cryptococcus gattii species complex; test: Antimicrobial activity against fluconazole-resistant Cryptococcus gattii serotype C isolate NIH257 at 0.5 ug/ml
[47] = system: Cryptococcus deuterogattii; test: Antimicrobial activity against fluconazole-resistant Cryptococcus gattii serotype B isolate NIH444 at 0.5 ug/ml; procedure, shortened: as §1
[48] = system: Cryptococcus gattii species complex; test: Antimicrobial activity against fluconazole-resistant Cryptococcus gattii serotype B isolate B3939 at 0.5 ug/ml; procedure, shortened: as §1
[49] = system: Cryptococcus gattii species complex; test: Antimicrobial activity against fluconazole-resistant Cryptococcus gattii serotype B isolate B5788 at 0.5 ug/ml; procedure, shortened: as §1
[50] = system: Cryptococcus gattii species complex; test: Antimicrobial activity against fluconazole-resistant Cryptococcus gattii serotype B isolate NIH754 at 0.5 ug/ml; procedure, shortened: as §1
[51] = system: Cryptococcus gattii species complex; test: Antimicrobial activity against fluconazole-resistant Cryptococcus gattii serotype B isolate B5763 at 0.5 ug/ml; procedure, shortened: as §1
[52] = system: Cryptococcus gattii species complex; test: Antimicrobial activity against fluconazole-resistant Cryptococcus gattii serotype C isolate H0058-1-818 at 0.5 ug/ml
[53] = system: Cryptococcus gattii species complex; test: Antimicrobial activity against fluconazole-resistant Cryptococcus gattii serotype B isolate B4506 at 0.5 ug/ml; procedure, shortened: as §1
[54] = system: Cryptococcus gattii species complex; test: Antimicrobial activity against fluconazole-resistant Cryptococcus gattii serotype B isolate NIH412 at 0.5 ug/ml; procedure, shortened: as §1
[55] = system: Cryptococcus gattii species complex; test: Antimicrobial activity against fluconazole-resistant Cryptococcus gattii serotype C isolate NIH34 at 0.5 ug/ml
[56] = system: Cryptococcus gattii species complex; test: Antimicrobial activity against fluconazole-resistant Cryptococcus gattii serotype B isolate NIH409 at 0.5 ug/ml; procedure, shortened: as §1
[57] = system: Cryptococcus gattii species complex; test: Antimicrobial activity against fluconazole-resistant Cryptococcus gattii serotype B isolate RB3 at 0.5 ug/ml

Measured: Activity

CC(/C=C/C(=O)NO)=C\[C@@H](C)C(=O)c1ccc(N(C)C)cc1
inactive: [1] | [2] | [3] | [4] | [5] | [6] | [7] | [8] | [9] | [10] | [11] | [12] | [13] | [14] | [15] | [16] | [17] | [18] | [19]

CN1C(=O)[C@]23CC4=CC=C[C@H](O)[C@H]4N2C(=O)[C@@]1(CO)SS3
inactive: [20] | [21] | [22] | [23] | [24] | [25] | [26] | [27] | [28] | [29] | [30] | [31] | [32] | [33] | [34] | [35] | [36] | [37] | [38]

CO[C@@H](/C(C)=C/C=C/C(C)=C/c1coc(C)n1)[C@@H](C)[C@@H]1C[C@H](O)[C@@]2(C)O[C@@H]2/C=C/[C@@H](C)[C@H]2C[C@H](CC(=O)O2)C[C@@H]2O[C@H]2C(=O)O1
inactive: [39] | [40] | [41] | [42] | [43] | [44] | [45] | [46] | [47] | [48] | [49] | [50] | [51] | [52] | [53] | [54] | [55] | [56] | [57]
